Source: ChEMBL document CHEMBL5247575 (J Med Chem, 2018)

Key:
[1] = system: Klebsiella pneumoniae; assay: Synergistic antibacterial activity against Klebsiella pneumoniae 901/1860 producing KPC-3 assessed as meropenem MIC at 4 ug/ml by broth microdilution method; assay type: functional; details: dose 4 µg/ml
[2] = system: Klebsiella pneumoniae; assay: Synergistic antibacterial activity against Klebsiella pneumoniae 761/1723 producing KPC-3 assessed as meropenem MIC at 8 ug/ml by broth microdilution method; assay type: functional; details: dose 8 µg/ml
[3] = system: Klebsiella pneumoniae; assay: Synergistic antibacterial activity against Klebsiella pneumoniae 1398/2291 producing KPC-3 assessed as meropenem MIC at 8 ug/ml by broth microdilution method; assay type: functional; details: dose 8 µg/ml
How it was run: (§1)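 Broth microdilution per CLSI guidelines, using custom frozen panels. […] Each partner drug was also tested alone. MICs were run in triplicate and the modal value is reported.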

[4] = system: Klebsiella pneumoniae; assay: Synergistic antibacterial activity against Klebsiella pneumoniae 977/1916 producing KPC-3 assessed as cefepime MIC at 4 ug/ml by broth microdilution method; assay type: functional; details: dose 4 µg/ml
[5] = system: Acinetobacter baumannii; assay: Synergistic antibacterial activity against ADC deleted Acinetobacter baumannii transfected with pWH1266 OXA-23 assessed as cefepime MIC at 4 ug/ml by broth microdilution method; assay type: functional; details: dose 4 µg/ml
[6] = system: Bacteria; assay: Inhibition of bacteria ADC-7 assessed as half life using nitrocefin as substrate
[7] = system: Klebsiella pneumoniae; assay: Synergistic antibacterial activity against Klebsiella pneumoniae 761/1723 producing KPC-3 assessed as cefepime MIC at 8 ug/ml by broth microdilution method; assay type: functional; details: dose 8 µg/ml; how it was run: as §1
[8] = system: Acinetobacter baumannii; assay: Synergistic antibacterial activity against ADC deleted Acinetobacter baumannii assessed as cefepime MIC at 4 ug/ml by broth microdilution method; assay type: functional; details: dose 4 µg/ml
[9] = system: Klebsiella pneumoniae; assay: Synergistic antibacterial activity against Klebsiella pneumoniae 1108/1989 producing KPC-3 assessed as meropenem MIC at 8 ug/ml by broth microdilution method; assay type: functional; details: dose 8 µg/ml; how it was run: as §1
[10] = system: Klebsiella pneumoniae; assay: Synergistic antibacterial activity against Klebsiella pneumoniae 977/1916 producing KPC-3 assessed as meropenem MIC at 8 ug/ml by broth microdilution method; assay type: functional; details: dose 8 µg/ml
[11] = system: Klebsiella pneumoniae; assay: Antibacterial activity against Klebsiella pneumoniae jefferson 1775 producing OXA-48 by broth microdilution method; assay type: functional
[12] = system: Acinetobacter baumannii; assay: Synergistic antibacterial activity against Acinetobacter baumannii PR408 producing OXA-24/40 assessed as meropenem MIC at 8 ug/ml by broth microdilution method; assay type: functional; details: dose 8 µg/ml
[13] = system: Klebsiella pneumoniae; assay: Synergistic antibacterial activity against Klebsiella pneumoniae 660/1568 producing KPC-3 assessed as cefepime MIC at 4 ug/ml by broth microdilution method; assay type: functional; details: dose 4 µg/ml; how it was run: as §1
[14] = system: Bacteria; assay: Inhibition of bacteria ADC-7 assessed as second order rate constant K2/K using nitrocefin as substrate
[15] = system: Escherichia coli; assay: Synergistic antibacterial activity against Escherichia coli DH10B assessed as meropenem MIC at 4 ug/ml by broth microdilution method; assay type: functional; details: dose 4 µg/ml
[16] = system: Klebsiella pneumoniae; assay: Synergistic antibacterial activity against Klebsiella pneumoniae CAV 1543 producing OXA-48 assessed as meropenem MIC at 8 ug/ml by broth microdilution method; assay type: functional; details: dose 8 µg/ml
[17] = system: Klebsiella pneumoniae; assay: Synergistic antibacterial activity against Klebsiella pneumoniae 901/1860 producing KPC-3 assessed as cefepime MIC at 4 ug/ml by broth microdilution method; assay type: functional; details: dose 4 µg/ml
[18] = system: Klebsiella pneumoniae; assay: Synergistic antibacterial activity against Klebsiella pneumoniae CAV 1636 producing OXA-181 assessed as meropenem MIC at 4 ug/ml by broth microdilution method; assay type: functional; details: dose 4 µg/ml
[19] = system: Klebsiella pneumoniae; assay: Synergistic antibacterial activity against Klebsiella pneumoniae 761/1723 producing KPC-3 assessed as meropenem MIC at 4 ug/ml by broth microdilution method; assay type: functional; details: dose 4 µg/ml
[20] = system: Acinetobacter baumannii; assay: Synergistic antibacterial activity against Acinetobacter baumannii PR359 producing OXA-23 assessed as cefepime MIC at 4 ug/ml by broth microdilution method; assay type: functional; details: dose 4 µg/ml
[21] = system: Pseudomonas aeruginosa; assay: Synergistic antibacterial activity against Pseudomonas aeruginosa CL232 assessed as meropenem MIC at 8 ug/ml by broth microdilution method; assay type: functional; details: dose 8 µg/ml
[22] = system: Acinetobacter baumannii; assay: Synergistic antibacterial activity against Acinetobacter baumannii PR323 producing OXA-24/40 assessed as cefepime MIC at 4 ug/ml by broth microdilution method; assay type: functional; details: dose 4 µg/ml
[23] = system: Klebsiella pneumoniae; assay: Synergistic antibacterial activity against Klebsiella pneumoniae 1315/2198 producing KPC-3 assessed as meropenem MIC at 8 ug/ml by broth microdilution method; assay type: functional; details: dose 8 µg/ml; how it was run: as §1
[24] = system: Klebsiella pneumoniae; assay: Synergistic antibacterial activity against Klebsiella pneumoniae 776/1742 producing KPC-2 assessed as meropenem MIC at 8 ug/ml by broth microdilution method; assay type: functional; details: dose 8 µg/ml
[25] = system: Klebsiella pneumoniae; assay: Synergistic antibacterial activity against Klebsiella pneumoniae 1354/2241 producing KPC-3 assessed as meropenem MIC at 4 ug/ml by broth microdilution method; assay type: functional; details: dose 4 µg/ml; how it was run: as §1
[26] = system: Klebsiella pneumoniae; assay: Synergistic antibacterial activity against Klebsiella pneumoniae 1108/1989 producing KPC-3 assessed as cefepime MIC at 4 ug/ml by broth microdilution method; assay type: functional; details: dose 4 µg/ml; how it was run: as §1
[27] = system: Acinetobacter baumannii; assay: Synergistic antibacterial activity against Acinetobacter baumannii PR363 producing OXA-23 assessed as meropenem MIC at 8 ug/ml by broth microdilution method; assay type: functional; details: dose 8 µg/ml
[28] = system: Acinetobacter baumannii; assay: Synergistic antibacterial activity against ADC deleted Acinetobacter baumannii transfected with pWH1266 OXA-23 assessed as meropenem MIC at 8 ug/ml by broth microdilution method; assay type: functional; details: dose 8 µg/ml
How it was run: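 Broth microdilution per CLSI guidelines in frozen panels. Test compound held at fixed 8 mg/L while the partner β-lactam concentration was increased. Run in triplicate; modal MIC reported.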

[29] = system: Klebsiella pneumoniae; assay: Synergistic antibacterial activity against Klebsiella pneumoniae 1315/2198 producing KPC-3 assessed as meropenem MIC at 4 ug/ml by broth microdilution method; assay type: functional; details: dose 4 µg/ml; how it was run: as §1
[30] = system: Klebsiella pneumoniae; assay: Synergistic antibacterial activity against Klebsiella pneumoniae 1084/1957 producing KPC-3 assessed as meropenem MIC at 4 ug/ml by broth microdilution method; assay type: functional; details: dose 4 µg/ml; how it was run: as §1
[31] = system: Klebsiella pneumoniae; assay: Synergistic antibacterial activity against Klebsiella pneumoniae 660/1568 producing KPC-3 assessed as meropenem MIC at 8 ug/ml by broth microdilution method; assay type: functional; details: dose 8 µg/ml; how it was run: as §1
[32] = system: Klebsiella pneumoniae; assay: Synergistic antibacterial activity against Klebsiella pneumoniae CAV 1543 producing OXA-48 assessed as cefepime MIC at 4 ug/ml by broth microdilution method; assay type: functional; details: dose 4 µg/ml
[33] = system: Pseudomonas aeruginosa; assay: Synergistic antibacterial activity against Pseudomonas aeruginosa 795 assessed as meropenem MIC at 8 ug/ml by broth microdilution method; assay type: functional; details: dose 8 µg/ml
[34] = system: Pseudomonas aeruginosa; assay: Synergistic antibacterial activity against Pseudomonas aeruginosa 795 assessed as cefepime MIC at 4 ug/ml by broth microdilution method; assay type: functional; details: dose 4 µg/ml
[35] = system: Acinetobacter baumannii; assay: Synergistic antibacterial activity against Acinetobacter baumannii PR381 producing OXA-24/40 assessed as meropenem MIC at 8 ug/ml by broth microdilution method; assay type: functional; details: dose 8 µg/ml
[36] = system: Acinetobacter baumannii; assay: Synergistic antibacterial activity against Acinetobacter baumannii PR474 producing OXA-23/24/40 assessed as meropenem MIC at 8 ug/ml by broth microdilution method; assay type: functional; details: dose 8 µg/ml
[37] = system: Klebsiella pneumoniae; assay: Synergistic antibacterial activity against Klebsiella pneumoniae 776/1742 producing KPC-2 assessed as cefepime MIC at 4 ug/ml by broth microdilution method; assay type: functional; details: dose 4 µg/ml
[38] = system: Klebsiella pneumoniae; assay: Synergistic antibacterial activity against Klebsiella pneumoniae 440/1360 producing KPC-2 assessed as cefepime MIC at 8 ug/ml by broth microdilution method; assay type: functional; details: dose 8 µg/ml; how it was run: as §1
[39] = system: Escherichia coli; assay: Synergistic antibacterial activity against Escherichia coli DH10B assessed as cefepime MIC at 8 ug/ml by broth microdilution method; assay type: functional; details: dose 8 µg/ml
[40] = Binding affinity to bacteria ADC-7 assessed as dissociation constant

Structure (SMILES)	MIC [1] [µg/mL]	MIC [4] [µg/mL]	MIC [5] [µg/mL]	T1/2 [6] [min]	MIC [8] [µg/mL]	MIC [11] [µg/mL]	MIC [13] [µg/mL]	K [14]	MIC [15] [µg/mL]	MIC [17] [µg/mL]	MIC [19] [µg/mL]	MIC [20] [µg/mL]	MIC [22] [µg/mL]	MIC [25] [µg/mL]	MIC [26] [µg/mL]	MIC [29] [µg/mL]	MIC [30] [µg/mL]	MIC [32] [µg/mL]	MIC [34] [µg/mL]	MIC [37] [µg/mL]	other results
N#C[C@@H]1CC[C@@H]2CN1C(=O)N2OS(=O)(=O)[O-].[Na+]	≤ 0.12	≤ 0.12	2	12	0.5	> 16	0.25	1.9 10^4/M/s	≤ 0.12	≤ 0.12	≤ 0.12	8	> 16	≤ 0.12	0.25	≤ 0.12	≤ 0.12	0.25	> 16	1	MIC [2]: ≤ 0.12 µg/mL; MIC [3]: ≤ 0.12 µg/mL; MIC [7]: ≤ 0.12 µg/mL; MIC [9]: ≤ 0.12 µg/mL; MIC [10]: ≤ 0.12 µg/mL; MIC [12]: > 16 µg/mL; MIC [16]: ≤ 0.12 µg/mL; MIC [18]: ≤ 0.12 µg/mL; MIC [21]: > 16 µg/mL; MIC [23]: ≤ 0.12 µg/mL; MIC [24]: 0.25 µg/mL; MIC [27]: 2 µg/mL; MIC [28]: 4 µg/mL; MIC [31]: ≤ 0.12 µg/mL; MIC [33]: 16 µg/mL; MIC [35]: > 16 µg/mL; MIC [36]: 16 µg/mL; MIC [38]: 0.25 µg/mL; MIC [39]: ≤ 0.12 µg/mL
O=C(NNC(=O)[C@@H]1CC[C@@H]2CN1C(=O)N2OS(=O)(=O)O)[C@@H]1CCNC1	≤ 0.12	≤ 0.12	16	13	0.5	> 16	≤ 0.12	3.2 10^4/M/s	≤ 0.12	≤ 0.12	≤ 0.12	8	4	≤ 0.12	≤ 0.12	≤ 0.12	≤ 0.12	≤ 0.12	0.5	≤ 0.12	MIC [2]: ≤ 0.12 µg/mL; MIC [3]: ≤ 0.12 µg/mL; MIC [7]: ≤ 0.12 µg/mL; MIC [9]: ≤ 0.12 µg/mL; MIC [10]: ≤ 0.12 µg/mL; MIC [12]: > 16 µg/mL; MIC [16]: ≤ 0.12 µg/mL; MIC [18]: ≤ 0.12 µg/mL; MIC [21]: 16 µg/mL; MIC [23]: ≤ 0.12 µg/mL; MIC [24]: ≤ 0.12 µg/mL; Kd [40]: 29 nM; MIC [27]: > 16 µg/mL; MIC [28]: > 16 µg/mL; MIC [31]: ≤ 0.12 µg/mL; MIC [33]: ≤ 0.12 µg/mL; MIC [35]: > 16 µg/mL; MIC [36]: > 16 µg/mL; MIC [38]: ≤ 0.12 µg/mL; MIC [39]: ≤ 0.12 µg/mL
NC(=O)[C@@H]1CC[C@@H]2CN1C(=O)N2OS(=O)(=O)[O-].[Na+] [AVIBACTAM SODIUM]	≤ 0.12	≤ 0.12		33	0.5	> 16	≤ 0.12	3.9 10^3/M/s	≤ 0.12	≤ 0.12	≤ 0.12	16	> 16	≤ 0.12	≤ 0.12	≤ 0.12	≤ 0.12	0.25	> 16	0.5	MIC [18]: 1 µg/mL; Kd [40]: 90 nM
O.O=C(NC1CCNCC1)[C@@H]1CC[C@@H]2CN1C(=O)N2OS(=O)(=O)O [RELEBACTAM]	≤ 0.12	0.25	> 16	39	0.25	> 16	0.25	7.8 10^3/M/s	≤ 0.12	≤ 0.12	≤ 0.12	16	> 16	≤ 0.12	0.5	≤ 0.12	≤ 0.12	2	> 16	1	MIC [18]: 16 µg/mL
O=C(NNC(=O)[C@@H]1CC[C@@H]2CN1C(=O)N2OS(=O)(=O)O)[C@@H]1CCCNC1 [ZIDEBACTAM]	≤ 0.12	≤ 0.12	16	11	0.25		≤ 0.12	3.5 10^4/M/s	≤ 0.12	≤ 0.12	≤ 0.12	8	4	≤ 0.12	≤ 0.12	≤ 0.12	≤ 0.12	≤ 0.12	16	≤ 0.12	MIC [2]: ≤ 0.12 µg/mL; MIC [3]: ≤ 0.12 µg/mL; MIC [7]: ≤ 0.12 µg/mL; MIC [9]: ≤ 0.12 µg/mL; MIC [10]: ≤ 0.12 µg/mL; MIC [12]: > 16 µg/mL; MIC [16]: ≤ 0.12 µg/mL; MIC [21]: > 16 µg/mL; MIC [23]: ≤ 0.12 µg/mL; MIC [24]: ≤ 0.12 µg/mL; Kd [40]: 32 nM; MIC [27]: > 16 µg/mL; MIC [28]: > 16 µg/mL; MIC [31]: ≤ 0.12 µg/mL; MIC [33]: 4 µg/mL; MIC [35]: > 16 µg/mL; MIC [36]: > 16 µg/mL; MIC [38]: ≤ 0.12 µg/mL; MIC [39]: ≤ 0.12 µg/mL
